Source: PubChem
hERG protect – hERG rescue from dofetilide block, primary screen, cell-based, CHO-hERG, FluxOR thallium flux, dofetilide IC70; 0.51% of 310,000 active; activation (rescue from dofetilide block), less the hit threshold, % at 10 µM; AID 1511, 2009; dofetilide IC70 present; Voltage-gated inwardly rectifying potassium channel KCNH2 (Homo sapiens), Q12809;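 active means activation above the mean of controls blocked by dofetilide plus 5 SD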;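 further: thallium influx through hERG after potassium depolarization seen as dye fluorescence rise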
Kir21 inh – inhibitors of mouse Kir2.1 inward-rectifier potassium channel. HEK293-Kir2.1, FluxOR thallium flux fluorescence; active compounds read low. 0.85% of 310,000 active. B-score at 10 µM. Inward rectifier potassium channel 2 (Mus musculus), P35561. AID 1672, 2009;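 active means fluorescence ratio B-score at or below minus 3 SD of library scores, with starting-brightness B-score within 2 SD, cut at about -4.2 in these data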;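 further: channel flux triggered by added potassium and thallium sulfate stimulus; B-score of peak minus minimum fluorescence over baseline after thallium stimulus; more negative B-score means stronger Kir2.1 block with less thallium influx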
KCNQ1 act – potentiators or activators of KCNQ1 channel, primary screen, cell-based, thallium flux, high-throughput; CHO-K1 KCNQ1, thallium flux FluxOR fluorescence; active compounds read high; Potassium voltage-gated channel subfamily KQT member 1 (Homo sapiens), P51787; 0.35% of 310,000 active; B-score at 10 µM;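 active means fluorescence ratio B-score, a plate-corrected score, at least three library SD, with initial intensity B-score within 5 SD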
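Assay system: CHO-K1 cells stably expressing KCNQ1. Medium: assay buffer for compound exposure, DMSO matched across wells. Timing: 37 °C overnight plating, 90-min dark dye load, 20-min compound pretreatment. Signal: kinetic FluxOR fluorescence, 10 s baseline plus 110 s post-stimulus.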
KCNK9 block – KCNK9 potassium channel inhibitors, primary screen, HEK293 cells, thallium flux. B-score at 10 µM. 1.2% of 310,000 active. FluxOR thallium flux fluorescence; active compounds read low. Potassium channel subfamily K member 9 (Homo sapiens), Q9NPC2;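 active means ratio B-score over 3 SD below the library mean, with starting fluorescence within 5 SD of its mean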;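 further: negative B-score means less thallium flux so channel inhibition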
KCNQ1 inh – inhibitors of human KCNQ1 channel, primary screen, cell-based, thallium flux, high-throughput; Potassium voltage-gated channel subfamily KQT member 1 (Homo sapiens), P51787; CHO-K1 KCNQ1, FluxOR thallium flux fluorescence; active compounds read high; B-score at 10 µM; 1.3% of 310,000 active; AID 2642, 2010;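 active means compounds whose thallium flux B-score, printed positive for inhibition, exceeds three library SD while starting fluorescence stays within three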;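 further: channel opened by potassium depolarization with thallium stimulus after 20 min compound exposure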
KCNK3 inh – human KCNK3 channel inhibitors, primary screen, CHO cells, FluxOR thallium flux, B-score; FluxOR fluorescence; active compounds read low; AID 602410, 2012; 0.84% of 340,000 active; B-score at 10 µM;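 active means B-score under library mean minus 4 SD, starting fluorescence ratio at most library mean plus 5 SD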;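 further: more negative B-score means stronger inhibition of thallium flux through KCNK3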
Target sequence (O14649 whole entry, looked up): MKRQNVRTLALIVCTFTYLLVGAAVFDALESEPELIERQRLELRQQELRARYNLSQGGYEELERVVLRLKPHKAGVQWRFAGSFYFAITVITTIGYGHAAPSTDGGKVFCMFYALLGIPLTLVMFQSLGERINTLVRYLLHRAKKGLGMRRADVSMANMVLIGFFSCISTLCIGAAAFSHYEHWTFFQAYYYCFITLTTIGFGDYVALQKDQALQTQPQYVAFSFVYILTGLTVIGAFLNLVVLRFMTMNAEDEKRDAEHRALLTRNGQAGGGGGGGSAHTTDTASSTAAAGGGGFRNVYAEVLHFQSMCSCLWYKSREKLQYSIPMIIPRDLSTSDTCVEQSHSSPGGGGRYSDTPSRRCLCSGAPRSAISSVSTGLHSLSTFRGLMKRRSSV
KCNK9 block conf – KCNK9 potassium channel inhibitors, confirmation, HEK293 cells, thallium flux, duplicate | inhibition, % at 10 µM | FluxOR thallium flux fluorescence | 43% of 4,900 active | shares compounds with KCNK9 block;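 active means thallium signal inhibited by more than 5 SD of the compound-free buffer control wells, on both duplicate plates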;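 further: 0% = assay buffer control wells without compound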
Kir2-1 spec – mouse Kir2.1 channel inhibition, confirmation, selectivity assay for KCNK9 modulator project, cell-based, HEK293, thallium flux; shares compounds with KCNK9 block; Kir2.1 cells, FluxOR thallium flux fluorescence; inhibition, % at 10 µM; 4% of 4,900 active; AID 492993, 2010;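 active means thallium signal drop more than 5 SD beyond the mean of the no-compound control wells, seen in both duplicate plates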;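 further: signal is fluorescence rise after thallium addition divided by baseline fluorescence; plate controls were assay buffer only for no effect and full block by chlorpromazine control for full effect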
HEK293 Tl ctr – thallium flux in non-induced HEK293 cells, confirmation, counter-screen for KCNK9 inhibitor project, cell-based, second counter screen, non-induced KCNK9-HEK293; shares compounds with KCNK9 block; FluxOR thallium flux; inhibition, % at 10 µM; 40% of 4,900 active; AID 492997, 2010;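 active means thallium signal drop beyond 5 SD of the untreated control mean, on both duplicate plates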;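 further: plate controls were buffer only IC0 wells for no effect and SID17386958 at its maximal inhibitory level for full effect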
Numbers without * were called inactive; i = inactive; / = not tested or not shown. In the library only some 3.7% were active in any assay of this set; here they are far more common.

SMILES	hERG protect	Kir21 inh	KCNQ1 act	KCNK9 block	KCNQ1 inh	KCNK3 inh	KCNK9 block conf	Kir2-1 spec	HEK293 Tl ctr
Cc1cc(C)c(S(=O)(=O)c2cccc(Cl)c2)c(Cl)n1	-9.3	-0.36	i	i	i	i	/	/	/
Nc1c(C(=O)c2ccccc2)oc2ccccc12	-7.5	2.45	i	i	i	i	/	/	/
CCOCCOC(=O)COc1ccc2c(-c3ccccc3)cc(=O)oc2c1	-2.1	-0.53	i	i	i	i	/	/	/
O=C(COc1ccc(Cl)cc1Cl)N1CCCN(C(=O)COc2ccc(Cl)cc2Cl)CC1	-14.6	1.31	i	-11.3*	i	i	36.5%*	i	i
CC1CC(C)CN(C(=O)COC(=O)c2ccc3ccccc3n2)C1 (stereo not drawn)	/	/	/	/	/	i	/	/	/
O=C(C(=O)N(Cc1ccccc1)Cc1ccccc1)c1c(-c2ccccc2)[nH]c2ccccc12	/	/	/	/	/	i	/	/	/
O=C1CCN(Cc2ccc(Br)cc2)CCN1[C@H](CO)Cc1ccccc1	2.7	-1.1	i	i	i	i	/	/	/
CC(C)(C)OC(=O)C[C@H]1C/C=C\C[C@@H](CC(=O)N(CCO)Cc2ccccc2)C(=O)NC[C@@H](c2ccccc2)OC1=O	/	/	/	/	/	i	/	/	/
COc1ccc(CN(C)C(=O)c2ccc3c(=O)n4c(nc3c2)CCC4)cc1	-11.6	-2.43	i	i	i	i	/	/	/
COc1ccc2[nH]c3c(c2c1)CCN1C(=O)C(CC(=O)NCCC2=CCCCC2)C[C@H](C(=O)N2CCCCC2)[C@@]31CCc1ccccc1 (stereo partly drawn)	/	/	/	/	/	i	/	/	/
CCCN(CCC)CCOc1cc(C)ccc1C(C)C	-5.9	0.22	i	i	i	i	/	/	/
CC(C)(C)n1nnnc1C(c1ccc(Cl)cc1)N(Cc1cccnc1)Cc1ccco1 (stereo not drawn)	-10.0	-1.28	i	-14.4*	6*	-10.1*	52.0%*	i	39.0%*
CC(C)NC(C(=O)Nc1cc(Cl)cc(Cl)c1)c1ccccc1 (stereo not drawn)	-11.0	-0.83	i	-9.27*	i	i	34.0%*	i	25.0%*
Cc1nn(-c2ccccc2)c(N2CCCC2)c1/C=N/NC(=S)Nc1ccccc1C(F)(F)F	-2.5	0.09	i	-9.14*	i	i	44.5%*	i	i
Cc1cc(C)c(S(=O)(=O)c2ccccc2)c(OC(=O)c2c(Cl)cc(Cl)cc2Cl)n1	-6.9	0.88	i	-10.4*	i	i	52.0%*	i	32.5%*
C=CCc1ccc(O)c(-c2ccc(O)c(CC=C)c2)c1	-17.1	-2.57	i	-18.4*	i	i	76.5%*	i	42.5%*
Cc1ccc(S(=O)(=O)N2CCC(C(=O)OC(C)C(=O)N(C)c3ccccc3)CC2)cc1C (stereo not drawn)	/	/	/	/	/	i	/	/	/
CSc1ccc(/C=C/C(=O)OCC(=O)N2CCN(c3ccccc3)CC2)cc1	/	/	/	/	/	i	/	/	/
CCOC(=O)c1c(NC(=O)C2CCN(S(=O)(=O)c3cccs3)CC2)sc(C)c1C	-6.4	0.35	i	i	i	i	i	i	i
CCOc1ccc2cc(S(=O)(=O)n3ccnc3C)ccc2c1	-3.5	-3.58	i	i	i	i	/	/	/
CC(C)OC(=O)NC(c1ccccc1)C(Cl)(Cl)Cl (stereo not drawn)	-17.5	-0.92	i	i	i	i	/	/	/
Cc1ccc(/C=N/NC(=O)c2ccccc2OCc2cccc(Br)c2)o1	-11.2	-1.33	i	-10.4*	i	i	30.5%*	i	i
CC1(C)C(=O)OC(/C=C\c2cccc([N+](=O)[O-])c2)C(C)(C)C1=O (stereo not drawn)	-8.5	0.62	i	i	i	i	/	/	/
Cc1ccccc1COc1ccc(/C=N/NC(=O)c2nnn(-c3nonc3N)c2CN2CCC(C)CC2)cc1	-4.0	0.57	i	i	i	i	i	i	i
COc1ccccc1CNC(=O)CSCc1cnn(-c2ccccc2)c1-n1cccc1	-10.5	-5.76*	i	i	i	i	i	i	i
SMILES	hERG protect	Kir21 inh	KCNQ1 act	KCNK9 block	KCNQ1 inh	KCNK3 inh	KCNK9 block conf	Kir2-1 spec	HEK293 Tl ctr
COc1ccc(-c2csc3nc[nH]c(=O)c23)cc1OC	-2.6	-0.48	i	i	i	i	/	/	/
Cc1ccc(S(=O)(=O)NCCC(=O)NCC(=O)Nc2c(C)cccc2C)cc1C	-9.1	-0.69	i	i	i	i	/	/	/
CCCCCCCn1c2c(c(=N)c3c1CCC3)CCCC2	-28.2	-6.47*	i	-9.85*	6*	i	69.5%*	77.5%*	36.5%*
Cc1sc2nc(SCC(=O)NCCCO)n(-c3ccccc3)c(=O)c2c1C	-8.0	0.17	i	i	i	i	/	/	/
CCCCNC(=O)c1c(CSc2ccc(Cl)cc2)noc1C(=O)NCc1ccccc1	-12.5	1.29	i	i	i	i	i	i	i
COc1ccccc1C/C(N)=N/OC(=O)COc1cccc(C)c1C	-2.1	0.27	i	i	i	i	i	i	i
CCOc1cc(C(=O)N2CCN(C/C=C/c3ccccc3)CC2)cc(OCC)c1OCC	-4.0	-1.48	i	i	i	i	i	i	i
Cc1c(NC(=O)CN2CCN(c3ccc(F)cc3)CC2)c(=O)n(-c2ccccc2)n1C	-10.1	-0.12	i	i	i	i	/	/	/
O=S(=O)(c1cccc(S(=O)(=O)N2CCCC2)c1)c1cccc(S(=O)(=O)N2CCCC2)c1	-8.2	-0.01	i	-9.19*	i	i	53.5%*	i	i
CC(C)CCNC(=O)c1onc(CSc2ccccc2)c1C(=O)NCCC(C)C	-5.8	-0.77	i	i	i	i	i	i	i
CCC(c1nnnn1Cc1cccs1)N1CCN(c2nc3ccccc3s2)CC1 (stereo not drawn)	-11.2	-0.73	i	-10.8*	i	i	29.5%*	i	i
Cc1cc(C)c(C(=O)OCC(=O)Nc2cccc(S(=O)(=O)N3CCCCC3)c2)c(C)c1	-19.4	-0.14	i	i	6*	i	i	i	i
